Results taken from ChEMBL document CHEMBL2407016 (J Med Chem, 2013).
The source made the active and inactive calls. The rule behind the calls is not given here.

Key:
[1] = Inhibition of Plasmodium falciparum DXR using DXP as substrate measured every 5 secs for 250 secs in presence of NADPH
[2] = molecular target: T1, 1-deoxy-D-xylulose 5-phosphate reductoisomerase (Mycobacterium tuberculosis, UniProt P9WNS1); assay: Inhibition of Mycobacterium tuberculosis DXR using DXP as substrate measured every 5 secs for 250 secs in presence of NADPH
T1 sequence (P9WNS1 whole entry): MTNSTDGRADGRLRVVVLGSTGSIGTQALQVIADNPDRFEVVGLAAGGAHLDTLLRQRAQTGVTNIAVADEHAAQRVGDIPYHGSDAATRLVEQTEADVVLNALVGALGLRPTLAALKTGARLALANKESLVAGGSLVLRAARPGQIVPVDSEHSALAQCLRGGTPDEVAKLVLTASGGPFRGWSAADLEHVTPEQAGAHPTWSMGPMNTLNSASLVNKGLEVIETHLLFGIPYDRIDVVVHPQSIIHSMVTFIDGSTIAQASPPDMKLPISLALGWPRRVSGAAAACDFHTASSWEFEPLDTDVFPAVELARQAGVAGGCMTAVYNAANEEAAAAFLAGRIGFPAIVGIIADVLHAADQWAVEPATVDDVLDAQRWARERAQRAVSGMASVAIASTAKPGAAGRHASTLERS
In short: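 MtDXR activity assay run with NADPH cofactor at 200 μM; IC50 taken from inhibition of enzyme activity.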

[3] = Inhibition of Escherichia coli DXR using DXP as substrate measured every 5 secs for 250 secs in presence of NADPH
Plasmodium falciparum = assay: Antimalarial activity against Plasmodium falciparum 3D7 assessed as parasite growth inhibition after 18 hrs by SYBR Green-1 staining-based fluorescence assay; format: functional, organism-based; conditions: 3D7, 18 h
[4] = system: Mycobacterium tuberculosis; assay: Antibacterial activity against Mycobacterium tuberculosis H37Rv assessed as growth inhibition by Alamar blue assay; format: functional, organism-based
[5] = molecular target: T2, 1-deoxy-D-xylulose 5-phosphate reductoisomerase (Mycobacterium tuberculosis) (UniProt P9WNS1); assay: Inhibition of Mycobacterium tuberculosis DXR using DXP as substrate at 100 uM measured every 5 secs for 250 secs in presence of NADPH relative to control
T2 sequence (whole entry): T1 sequence (P9WNS1 whole entry)

[6] = molecular target: T1, 1-deoxy-D-xylulose 5-phosphate reductoisomerase; assay: Binding affinity to Mycobacterium tuberculosis DXR assessed as dissociation constant by spectrofluorimetric analysis in presence of NADPH and MnCl2
In short: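 Purified MtDXR; binding followed by direct fluorescence from changes in the environment of the protein's six tryptophan residues.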

| Structure (SMILES) | IC50 [1] [µM] | IC50 [2] [µM] | IC50 [3] [µM] | IC50 (Plasmodium falciparum) [µM] | growth inhibition (GI) [4] | inhibition [5] [%] | Kd [6] [µM] |
| --- | --- | --- | --- | --- | --- | --- | --- |
| O=C(c1ccccc1)N(O)CCCP(=O)(O)O | 0.061 | 2 | 0.13 |  |  |  |  |
| C[C@@H]1CC[C@H]2[C@@H](C)C(=O)O[C@@H]3O[C@@]4(C)CC[C@@H]1[C@]32OO4 [ARTEMISININ] |  |  |  | 0.005 |  |  |  |
| Cc1ccccc1C(=O)N(O)CCC(c1ccc(Cl)c(Cl)c1)P(=O)(O)O (stereo not given) |  | 0.83 |  | > 10 | inactive | 95 |  |
| O=C(c1cccnc1)N(O)CCCP(=O)(O)O |  | 1.6 |  |  |  |  |  |
| O=C(c1ccccc1-c1ccccc1)N(O)CCC(c1ccc(Cl)c(Cl)c1)P(=O)(O)O (stereo not given) |  | 21 |  | > 10 | inactive | 60 |  |
| O=C(c1ccccc1C(F)(F)F)N(O)CCC(c1ccc(Cl)c(Cl)c1)P(=O)(O)O (stereo not given) |  | 9 |  |  | inactive | 70 |  |
| O=C(c1ccccc1Cn1cncn1)N(O)CCC(c1ccc(Cl)c(Cl)c1)P(=O)(O)O (stereo not given) |  | 13 |  | > 10 | inactive | 70 | 0.04 |
| O=C(c1ccccc1Cc1cccs1)N(O)CCC(c1ccc(Cl)c(Cl)c1)P(=O)(O)O (stereo not given) |  | 7 |  | > 10 | inactive | 90 |  |
| O=C(c1ccc2ccccc2c1)N(O)CCCP(=O)(O)O |  | 2 |  |  |  |  |  |
| O=C(NCC(=O)N(O)CCCP(=O)(O)O)C1CC1 | 3.3 | > 200 | 7.1 |  |  |  |  |
| O=CN(O)CCC(c1ccc(Cl)c(Cl)c1)P(=O)(O)O (stereo not given) |  |  |  |  |  |  | 0.12 |
| O=CN(O)CCCP(=O)(O)O [FOSMIDOMYCIN] | 0.032 |  | 0.05 |  |  |  |  |
| O=C(c1ccccc1OC(F)(F)F)N(O)CCC(c1ccc(Cl)c(Cl)c1)P(=O)(O)O (stereo not given) |  | 8 |  | > 10 | inactive | 90 | 0.09 |
| O=C(C1CC1)N(O)CCCP(=O)(O)O |  | 156 | 4.44 |  |  |  |  |
| O=C(c1cccc(Cn2cncn2)c1)N(O)CCC(c1ccc(Cl)c(Cl)c1)P(=O)(O)O (stereo not given) |  | 0.14 |  | 0.39 | inactive | 90 | 0.17 |
| O=C(c1ccc(Cn2cncn2)cc1)N(O)CCC(c1ccc(Cl)c(Cl)c1)P(=O)(O)O (stereo not given) |  | 1.2 |  | 0.19 | inactive | 80 | 0.2 |
| O=C(c1ccccc1)N(O)CCC(c1ccc(Cl)c(Cl)c1)P(=O)(O)O (stereo not given) |  | 0.32 |  | 0.04 | inactive | 100 | 0.21 |
| CCC(=O)N(O)CCCP(=O)(O)O |  | 27.2 |  |  |  |  |  |
| O=C(c1ccccc1Nc1cccc(C(F)(F)F)c1)N(O)CCC(c1ccc(Cl)c(Cl)c1)P(=O)(O)O (stereo not given) |  | 19 |  | > 10 | inactive | 80 | 0.09 |
| O=C(Cc1ccccc1)N(O)CCCP(=O)(O)O |  | 67.7 | 13 |  |  |  | 0.32 |
| NC(=O)c1cncc(C(=O)N(O)CCCP(=O)(O)O)c1 |  | 3.6 |  |  |  |  |  |
| CC(=O)N(O)CCCP(=O)(O)O [FR-900098] | 0.018 |  | 0.051 |  |  |  |  |
| CC(=O)Oc1cccc(C(=O)N(O)CCC(c2ccc(Cl)c(Cl)c2)P(=O)(O)O)c1 (stereo not given) |  | > 100 |  | 3.9 | inactive | 30 |  |
| CC(=O)N(O)CCC(c1ccc(Cl)c(Cl)c1)P(=O)(O)O (stereo not given) |  |  |  |  |  |  | 0.36 |
| O=C(CCCOc1ccccc1)NCC(=O)N(O)CCCP(=O)(O)O | 0.4 | > 200 | 1 |  |  |  |  |
| O=C(c1ccco1)N(O)CCCP(=O)(O)O |  | 48.7 |  |  |  |  |  |
